Data from ChEMBL document CHEMBL1143812, “A novel bis-tetrahydrofuranylurethane-containing nonpeptidic protease inhibitor (PI), GRL-98065, is potent against multiple-PI-resistant human immunodeficiency virus in vitro” (Antimicrob Agents Chemother, 2007).
pEC50: −log10 of the molar value.

Tests used:
[1] = tested on: Human immunodeficiency virus 1; assay: Antiviral activity against HIV1 MDR/JSL R5 in phytohemagglutininin-activated PBMCs assessed as inhibition of p24 Gag protein expression by MTT assay; type: functional, organism-based
In short: (§1)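 PHA-activated PBMCs (10^6/ml) infected with 50 TCID50s of each isolate and cultured with or without drug in 10-fold serial dilutions. The read-out was supernatant p24 Gag by chemiluminescent enzyme immunoassay. […] Assays were run in duplicate or triplicate, with one donor per experiment and three donors in total.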

[2] = tested on: Human immunodeficiency virus 1; assay: Antiviral activity against HIV1 MDR/MM R5 in phytohemagglutininin-activated PBMCs assessed as inhibition of p24 Gag protein expression by MTT assay; type: functional, organism-based; in short: as §1
[3] = tested on: Human immunodeficiency virus 1; assay: Antiviral activity against wild type HIV1 ERS104prc X4 in phytohemagglutininin-activated PBMCs assessed as inhibition of p24 Gag protein expression by MTT assay; type: functional, organism-based
In short: (§2)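 PHA-activated PBMCs (10^6/ml) infected with 50 TCID50s of each isolate and cultured with or without drug in 10-fold serial dilutions. The read-out was supernatant p24 Gag by chemiluminescent enzyme immunoassay. Assays were run in duplicate or triplicate, with one donor per experiment and three donors in total.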

[4] = tested on: Human immunodeficiency virus 1; assay: Antiviral activity against HIV1 GRL98065p20 in MT4 cells assessed as inhibition of p24 Gag protein expression by MTT assay; type: functional, organism-based; settings: Human immunodeficiency virus 1, MT4
In short: (§3)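 MT-4 cells (10^5/ml) infected with 100 TCID50s of wild-type or PI-resistant NL4-3 virus and incubated at 37°C with or without graded drug concentrations. On day 7, supernatant p24 Gag was measured by chemiluminescent enzyme immunoassay. […] Assays were run in duplicate or triplicate.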

[5] = tested on: Human immunodeficiency virus 1; assay: Antiviral activity against HIV1 MDR/B X4 in phytohemagglutininin-activated PBMCs assessed as inhibition of p24 Gag protein expression by MTT assay; type: functional, organism-based; in short: as §1
[6] = tested on: Human immunodeficiency virus 1; assay: Antiviral activity against HIV1 92UG037 subtype A R5 in phytohemagglutininin-activated PBMCs assessed as inhibition of p24 Gag protein expression by MTT assay; type: functional, organism-based; in short: as §1
[7] = tested on: Human immunodeficiency virus 1; assay: Antiviral activity against HIV1 GRL98065p30 in MT4 cells assessed as inhibition of p24 Gag protein expression by MTT assay; type: functional, organism-based; settings: Human immunodeficiency virus 1, MT4; in short: as §3
[8] = tested on: Human immunodeficiency virus 1; assay: Antiviral activity against lopinavir-resistant HIV1 in MT4 cells assessed as inhibition of p24 Gag protein expression by MTT assay; type: functional, organism-based; settings: Human immunodeficiency virus 1, MT4; in short: as §3
[9] = tested on: Human immunodeficiency virus 2; assay: Antiviral activity against HIV2 ROD in MT2 cells assessed as inhibition of p24 Gag protein expression by MTT assay; type: functional, organism-based; settings: Human immunodeficiency virus 2, ROD
In short: (§4)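 MT-2 cells (2 × 10^4/ml) were infected with 100 TCID50s of the HIV-1LAI, HIV-2EHO or HIV-2ROD strain. They were cultured with serial drug concentrations at 37°C for 7 days. MTT was then added for 4 h at 37°C, formazan was dissolved in acidified isopropanol with 4% Triton X-100, and optical density was read. EC50 is the mean of three independent experiments, each run in duplicate.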

[10] = tested on: Human immunodeficiency virus 1; assay: Antiviral activity against saquinavir-resistant HIV1 in MT4 cells assessed as inhibition of p24 Gag protein expression by MTT assay; type: functional, organism-based; settings: Human immunodeficiency virus 1, MT4; in short: as §3
[11] = Cytotoxicity against human MT2 cells assessed as inhibition of p24 Gag protein expression by MTT assay; type: cell-based
[12] = tested on: Human immunodeficiency virus 1; assay: Antiviral activity against HIV1 GRL98065p40 in MT4 cells assessed as inhibition of p24 Gag protein expression by MTT assay; type: functional, organism-based; settings: Human immunodeficiency virus 1, MT4; in short: as §3
[13] = tested on: Human immunodeficiency virus 1; assay: Antiviral activity against idinavir-resistant HIV1 in MT4 cells assessed as inhibition of p24 Gag protein expression by MTT assay; type: functional, organism-based; settings: Human immunodeficiency virus 1, MT4; in short: as §3
[14] = tested on: Human immunodeficiency virus 1; assay: Antiviral activity against atazanavir-resistant HIV1 in MT4 cells assessed as inhibition of p24 Gag protein expression by MTT assay; type: functional, organism-based; settings: Human immunodeficiency virus 1, MT4; in short: as §3
[15] = tested on: Human immunodeficiency virus 2; assay: Antiviral activity against HIV2 EHO in MT2 cells assessed as inhibition of p24 Gag protein expression by MTT assay; type: functional, organism-based; settings: Human immunodeficiency virus 2, EHO; in short: as §4
[16] = tested on: Human immunodeficiency virus 1; assay: Antiviral activity against amprenavir-resistant HIV1 in MT4 cells assessed as inhibition of p24 Gag protein expression by MTT assay; type: functional, organism-based; settings: Human immunodeficiency virus 1, MT4; in short: as §3
[17] = tested on: Human immunodeficiency virus 1; assay: Antiviral activity against nelfinavir-resistant HIV1 in MT4 cells assessed as inhibition of p24 Gag protein expression by MTT assay; type: functional, organism-based; settings: Human immunodeficiency virus 1, MT4; in short: as §3
[18] = tested on: Human immunodeficiency virus 1; assay: Antiviral activity against HIV1 MDR/TM X4 in phytohemagglutininin-activated PBMCs assessed as inhibition of p24 Gag protein expression by MTT assay; type: functional, organism-based; in short: as §1
[19] = tested on: Human immunodeficiency virus 1; assay: Antiviral activity against HIV1 92UG029 X4 subtype A in phytohemagglutininin-activated PBMCs assessed as inhibition of p24 Gag protein expression by MTT assay; type: functional, organism-based; in short: as §1
[20] = tested on: Human immunodeficiency virus 1; assay: Antiviral activity against ritonavir-resistant HIV1 in MT4 cells assessed as inhibition of p24 Gag protein expression by MTT assay; type: functional, organism-based; settings: Human immunodeficiency virus 1, MT4; in short: as §3
[21] = tested on: Human immunodeficiency virus 1; assay: Antiviral activity against HIV1 92TH019 R5 subtype E in phytohemagglutininin-activated PBMCs assessed as inhibition of p24 Gag protein expression by MTT assay; type: functional, organism-based; in short: as §1
[22] = tested on: Human immunodeficiency virus 1; assay: Antiviral activity against HIV1 LAI in MT2 cells assessed as inhibition of p24 Gag protein expression by MTT assay; type: functional, organism-based; settings: Human immunodeficiency virus 1, LAI; in short: as §4
[23] = tested on: Human immunodeficiency virus 1; assay: Antiviral activity against HIV1 97ZA003 R5 subtype C in phytohemagglutininin-activated PBMCs assessed as inhibition of p24 Gag protein expression by MTT assay; type: functional, organism-based; in short: as §1
[24] = tested on: Human immunodeficiency virus 1; assay: Antiviral activity against HIV1 BaL R5 subtype B in phytohemagglutininin-activated PBMCs assessed as inhibition of p24 Gag protein expression by MTT assay; type: functional, organism-based; in short: as §2
[25] = tested on: Human immunodeficiency virus 1; assay: Antiviral activity against HIV1 NL4-3 in MT4 cells by MTT assay; type: functional, organism-based; settings: Human immunodeficiency virus 1, NL4-3, MT4
[26] = tested on: Human immunodeficiency virus 1; assay: Antiviral activity against HIV1 MDR/G X4 in phytohemagglutininin-activated PBMCs assessed as inhibition of p24 Gag protein expression by MTT assay; type: functional, organism-based; in short: as §2
[27] = tested on: Human immunodeficiency virus 1; assay: Antiviral activity against HIV1 MDR/C X4 in phytohemagglutininin-activated PBMCs assessed as inhibition of p24 Gag protein expression by MTT assay; type: functional, organism-based; in short: as §1

SMILES	pEC50 [1]	pEC50 [2]	pEC50 [3]	pEC50 [4]	pEC50 [5]	pEC50 [6]	pEC50 [7]	pEC50 [9]	pEC50 [10]	CC50 [11] [nM]	pEC50 [12]	pEC50 [13]	pEC50 [14]	pEC50 [15]	pEC50 [16]	pEC50 [17]	pEC50 [19]	pEC50 [21]	pEC50 [22]	pEC50 [23]	also measured
CC(C)CN(C[C@@H](O)[C@H](Cc1ccccc1)NC(=O)O[C@H]1CCOC1)S(=O)(=O)c1ccc(N)cc1	6.37	6.32	7.54	7.24	6.44	7.57	6.48	6.24	6.48	> 100000	< 6.00	6.77	6.70	6.60	< 6.00	7.22	7.34	7.68	7.44	7.48	pEC50 [8]: 6.51; pEC50 [18]: 6.52; pEC50 [20]: 6.55
Cc1cccc(C)c1OCC(=O)N[C@@H](Cc1ccccc1)[C@@H](O)C[C@H](Cc1ccccc1)NC(=O)[C@H](C(C)C)N1CCCNC1=O [LOPINAVIR]	–	–	8.15	7.47	–	–	7.22	8.31	–	> 100000	–	–	–	8.59	–	–	8.15	8.48	8.15	8.14	pEC50 [24]: 8.28
COC(=O)N[C@H](C(=O)N[C@@H](Cc1ccccc1)[C@@H](O)CN(Cc1ccc(-c2ccccn2)cc1)NC(=O)[C@@H](NC(=O)OC)C(C)(C)C)C(C)(C)C [ATAZANAVIR]	6.27	7.35	8.42	8.22	6.60	8.60	8.10	7.89	6.49	27600	7.96	7.22	6.48	8.30	8.52	7.68	8.22	8.57	8.32	8.47	pEC50 [8]: 7.40; pEC50 [25]: 8.38; pEC50 [26]: 7.49; pEC50 [18]: 7.42; pEC50 [24]: 8.89; pEC50 [20]: 7.74; pEC50 [27]: 7.68
CC(C)(C)NC(=O)[C@@H]1C[C@@H]2CCCC[C@@H]2CN1C[C@@H](O)[C@H](Cc1ccccc1)NC(=O)[C@H](CC(N)=O)NC(=O)c1ccc2ccccc2n1	6.54	6.85	8.10	7.92	6.57	8.49	7.66	8.37	< 6.00	16400	7.49	7.23	7.43	8.52	7.51	7.62	8.32	8.52	8.10	8.17	pEC50 [8]: 7.49; pEC50 [25]: 8.15; pEC50 [26]: 7.48; pEC50 [18]: 6.74; pEC50 [24]: 8.08; pEC50 [20]: 8.00; pEC50 [27]: 7.46
CC(C)(C)NC(=O)[C@@H]1CN(Cc2cccnc2)CCN1C[C@@H](O)C[C@@H](Cc1ccccc1)C(=O)N[C@H]1c2ccccc2C[C@H]1O	< 6.00	< 6.00	7.62	7.40	< 6.00	7.47	7.23	7.27	< 6.00	69800	6.55	< 6.00	6.41	7.62	6.70	6.57	7.36	7.68	7.32	7.43	pEC50 [8]: < 6.00; pEC50 [26]: 6.19; pEC50 [18]: < 6.00; pEC50 [24]: 7.66; pEC50 [20]: 6.60; pEC50 [27]: < 6.00
CC(C)CN(C[C@@H](O)[C@H](Cc1ccccc1)NC(=O)O[C@H]1CO[C@H]2OCC[C@H]21)S(=O)(=O)c1ccc2c(c1)OCO2	8.22	8.42	9.30	8.42	8.41	9.40	8.10	8.35	8.22	35700	6.74	8.43	8.82	8.49	7.49	8.62	9.30	9.52	9.30	9.30	pEC50 [8]: 8.12; pEC50 [25]: 9.52; pEC50 [26]: 8.47; pEC50 [18]: 8.49; pEC50 [24]: 9.70; pEC50 [20]: 8.60; pEC50 [27]: 8.57
CC(C)c1nc(CN(C)C(=O)N[C@H](C(=O)N[C@@H](Cc2ccccc2)C[C@H](O)[C@H](Cc2ccccc2)NC(=O)OCc2cncs2)C(C)C)cs1 [RITONAVIR]	–	–	–	6.89	–	7.39	6.52	6.59	–	–	–	–	–	6.68	–	–	7.15	7.52	7.27	7.41	pEC50 [25]: 7.48
CC(C)CN(C[C@@H](O)[C@H](Cc1ccccc1)NC(=O)O[C@H]1CO[C@H]2OCC[C@H]21)S(=O)(=O)c1ccc(N)cc1	7.57	7.80	8.42	7.68	7.40	–	7.44	8.17	8.24	83100	6.68	7.82	8.47	8.10	6.48	8.48	–	–	8.41	–	pEC50 [26]: 8.15; pEC50 [18]: 8.37; pEC50 [20]: 7.74; pEC50 [27]: 8.05
Cc1c(O)cccc1C(=O)N[C@@H](CSc1ccccc1)[C@H](O)CN1C[C@H]2CCCC[C@H]2C[C@H]1C(=O)NC(C)(C)C	–	–	–	7.10	–	7.25	6.57	6.62	–	8100	–	–	–	7.52	–	–	7.37	7.54	7.49	7.43	pEC50 [25]: 7.48; pEC50 [24]: 7.74
